Laboratory results: ChEMBL document CHEMBL1177850, “Design, synthesis and antiproliferative activity of styryl lactones related to (+)-goniofufurone” (Eur J Med Chem, 2010)

tested on: HeLa; experiment: Antiproliferative activity against human HeLa cells after 72 hrs by MTT assay; format: functional, cell-based; settings: not given
Method in brief: (§1)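 Seeded at 5 × 10^3 cells/well in 96-well plates after harvesting in exponential growth and trypan blue counting. MRC-5 are normal foetal lung fibroblasts. Exposure was 72 h, with MTT colorimetric read-out. Results are means (SD) of three independent experiments done in quadruplicate.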

Compared with O=C1CC[C@@H]([C@@H](O)[C@H](O)[C@H](O)c2ccccc2)O1, O=C1C[C@H]2O[C@H]([C@H](O)c3ccccc3)[C@H](O)[C@H]2O1 is 3.6-fold higher in IC50: 2340 nM for the first, 8320 nM for the second. The first is the more potent here.

O=C1C[C@H]2O[C@H]([C@H](OC(=O)c3ccccc3)c3ccccc3)[C@H](O)[C@H]2O1 and O=C1CC2O[C@H](Cc3ccccc3)C(O)C2O1 (single isomer, unassigned) are within 1.5-fold of each other in IC50: 5690 nM for the first, 4420 nM for the second.

tested on: HL-60; experiment: Antiproliferative activity against human HL60 cells after 72 hrs by MTT assay; format: functional, cell-based; settings: HL-60, 72 h
Method in brief: (§2)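 Exponentially growing cells were counted by trypan blue exclusion and seeded at 10^4 cells/well in 96-well plates to keep growth logarithmic. Cells were exposed to compound for 72 h, then read by tetrazolium (MTT) colorimetry. IC50 is the concentration giving 50% growth inhibition versus untreated control. Values are means (SD) of three independent experiments, each in quadruplicate.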

Compared with O=C1CC[C@@H]([C@@H](O)[C@H](O)[C@H](O)c2ccccc2)O1, O=C1C[C@H]2O[C@H]([C@H](O)c3ccccc3)[C@H](O)[C@H]2O1 is higher in IC50: 90 nM for the first, greater than 100000 nM for the second.

First: O=C1C[C@H]2O[C@H]([C@H](OC(=O)c3ccccc3)c3ccccc3)[C@H](O)[C@H]2O1
Second: O=C(/C=C/c1ccccc1)O[C@H](c1ccccc1)[C@H]1O[C@@H]2CC(=O)O[C@@H]2[C@H]1O [(+)-CRASSALACTONE C]
The IC50 of the first is lower: 120 nM for the first, greater than 100000 nM for the second.

In the case of O=C1CC2O[C@H](Cc3ccccc3)C(O)C2O1 (single isomer, unassigned), the IC50 is reported as 43800 nM.

tested on: K562; experiment: Antiproliferative activity against human K562 cells after 72 hrs by MTT assay; format: functional, cell-based; settings: K562, 72 h
Method in brief: as §2, with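 “colorimetry.” for “colorimetry. IC50 is the concentration giving 50% growth inhibition versus untreated control.”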

O=C1CC[C@@H]([C@@H](O)[C@H](O)[C@H](O)c2ccccc2)O1 and O=C1C[C@H]2O[C@H]([C@H](O)c3ccccc3)[C@H](O)[C@H]2O1 are within 1.5-fold of each other in IC50: 540 nM for the first, 410 nM for the second.

Compared with O=C1C[C@H]2O[C@H]([C@H](OC(=O)c3ccccc3)c3ccccc3)[C@H](O)[C@H]2O1, O=C(/C=C/c1ccccc1)O[C@H](c1ccccc1)[C@H]1O[C@@H]2CC(=O)O[C@@H]2[C@H]1O [(+)-CRASSALACTONE C] is 15-fold higher in IC50: 230 nM for the first, 3560 nM for the second.

O=C1CC2O[C@H](Cc3ccccc3)C(O)C2O1 (single isomer, unassigned) showed an IC50 of 510 nM.

tested on: Jurkat; experiment: Antiproliferative activity against human Jurkat cells after 72 hrs by MTT assay; format: functional, cell-based; settings: not given; method in brief: as §2

Going from O=C1CC[C@@H]([C@@H](O)[C@H](O)[C@H](O)c2ccccc2)O1 to O=C1C[C@H]2O[C@H]([C@H](O)c3ccccc3)[C@H](O)[C@H]2O1, the IC50 rises from 2230 nM to 32500 nM (15-fold).

Going from O=C1C[C@H]2O[C@H]([C@H](OC(=O)c3ccccc3)c3ccccc3)[C@H](O)[C@H]2O1 to O=C1CC2O[C@H](Cc3ccccc3)C(O)C2O1 (single isomer, unassigned), the IC50 rises from 360 nM to 2520 nM (7-fold). The first is the more potent here.

tested on: MRC5; experiment: Antiproliferative activity against human MRC5 cells after 72 hrs by MTT assay; format: functional, cell-based; settings: MRC5, 72 h; method in brief: as §1

O=C1CC[C@@H]([C@@H](O)[C@H](O)[C@H](O)c2ccccc2)O1 and O=C1C[C@H]2O[C@H]([C@H](O)c3ccccc3)[C@H](O)[C@H]2O1 cannot be ordered by IC50: greater than 100000 nM for the first, greater than 100000 nM for the second.

O=C1C[C@H]2O[C@H]([C@H](OC(=O)c3ccccc3)c3ccccc3)[C@H](O)[C@H]2O1 and O=C(/C=C/c1ccccc1)O[C@H](c1ccccc1)[C@H]1O[C@@H]2CC(=O)O[C@@H]2[C@H]1O [(+)-CRASSALACTONE C] cannot be ordered by IC50: greater than 100000 nM for the first, greater than 100000 nM for the second.

O=C1CC2O[C@H](Cc3ccccc3)C(O)C2O1 (single isomer, unassigned) was tested, and the IC50 was greater than 100000 nM.

tested on: Raji; experiment: Antiproliferative activity against human Raji cells after 72 hrs by MTT assay; format: functional, cell-based; settings: not given
Method in brief: as §2, with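 “colorimetry.” for “colorimetry. IC50 is the concentration giving 50% growth inhibition versus untreated control.”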

Compared with O=C1CC[C@@H]([C@@H](O)[C@H](O)[C@H](O)c2ccccc2)O1, O=C1C[C@H]2O[C@H]([C@H](O)c3ccccc3)[C@H](O)[C@H]2O1 is 8.3-fold higher in IC50: 2210 nM for the first, 18400 nM for the second. The first is the more potent here.

O=C1C[C@H]2O[C@H]([C@H](OC(=O)c3ccccc3)c3ccccc3)[C@H](O)[C@H]2O1 and O=C1CC2O[C@H](Cc3ccccc3)C(O)C2O1 (single isomer, unassigned) are within 1.5-fold of each other in IC50: 1010 nM for the first, 1030 nM for the second.
